Reference: ChEMBL document CHEMBL3351402, “An efficient synthesis and biological screening of benzofuran and benzo[d]isothiazole derivatives for Mycobacterium tuberculosis DNA GyrB inhibition” (Bioorg Med Chem, 2014)
In brackets after ≈: the same amount, converted by molar mass.

Assays:
[1] = target: DNA gyrase subunit B (Mycobacterium smegmatis) (UniProt P0C559); experiment: Inhibition of purified Mycobacterium smegmatis GyrB ATPase activity at 50 to 100 uM after 100 mins by ATPase assay; details: Mycolicibacterium smegmatis
Sequence of DNA gyrase subunit B (Mycobacterium smegmatis) (P0C559 2-675 limits assumed): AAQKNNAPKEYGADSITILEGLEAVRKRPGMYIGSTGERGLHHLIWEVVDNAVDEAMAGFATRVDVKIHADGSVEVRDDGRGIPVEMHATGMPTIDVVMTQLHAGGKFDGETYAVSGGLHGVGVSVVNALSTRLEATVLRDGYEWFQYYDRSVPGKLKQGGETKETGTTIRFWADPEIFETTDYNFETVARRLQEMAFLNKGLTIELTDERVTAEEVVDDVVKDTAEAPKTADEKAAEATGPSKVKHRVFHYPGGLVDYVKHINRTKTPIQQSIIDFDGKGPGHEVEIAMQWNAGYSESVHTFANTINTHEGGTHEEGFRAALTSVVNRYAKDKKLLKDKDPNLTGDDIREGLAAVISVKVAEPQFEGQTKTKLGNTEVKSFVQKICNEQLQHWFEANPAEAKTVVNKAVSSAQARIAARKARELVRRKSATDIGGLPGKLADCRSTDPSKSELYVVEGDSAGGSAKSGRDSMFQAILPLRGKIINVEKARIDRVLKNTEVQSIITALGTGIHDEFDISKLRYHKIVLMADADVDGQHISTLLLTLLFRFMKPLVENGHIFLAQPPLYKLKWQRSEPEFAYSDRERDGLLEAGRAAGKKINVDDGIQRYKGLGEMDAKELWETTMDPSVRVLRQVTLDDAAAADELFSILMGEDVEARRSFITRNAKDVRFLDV
How it was run: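 M. smegmatis GyrB expressed in BL21(DE3)pLysS, IPTG-induced (0.1 mM final), then Ni-NTA purified. Started with MgCl2, 100 min at room temperature. Released phosphate read at 635 nm.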

[2] = target: DNA gyrase subunit B (Mycobacterium smegmatis, UniProt P0C559); experiment: Inhibition of purified Mycobacterium smegmatis GyrB at 50 to 100 uM after 100 mins by ATPase assay; parameters: species or system Mycolicibacterium smegmatis
Sequence of DNA gyrase subunit B (P0C559 whole entry): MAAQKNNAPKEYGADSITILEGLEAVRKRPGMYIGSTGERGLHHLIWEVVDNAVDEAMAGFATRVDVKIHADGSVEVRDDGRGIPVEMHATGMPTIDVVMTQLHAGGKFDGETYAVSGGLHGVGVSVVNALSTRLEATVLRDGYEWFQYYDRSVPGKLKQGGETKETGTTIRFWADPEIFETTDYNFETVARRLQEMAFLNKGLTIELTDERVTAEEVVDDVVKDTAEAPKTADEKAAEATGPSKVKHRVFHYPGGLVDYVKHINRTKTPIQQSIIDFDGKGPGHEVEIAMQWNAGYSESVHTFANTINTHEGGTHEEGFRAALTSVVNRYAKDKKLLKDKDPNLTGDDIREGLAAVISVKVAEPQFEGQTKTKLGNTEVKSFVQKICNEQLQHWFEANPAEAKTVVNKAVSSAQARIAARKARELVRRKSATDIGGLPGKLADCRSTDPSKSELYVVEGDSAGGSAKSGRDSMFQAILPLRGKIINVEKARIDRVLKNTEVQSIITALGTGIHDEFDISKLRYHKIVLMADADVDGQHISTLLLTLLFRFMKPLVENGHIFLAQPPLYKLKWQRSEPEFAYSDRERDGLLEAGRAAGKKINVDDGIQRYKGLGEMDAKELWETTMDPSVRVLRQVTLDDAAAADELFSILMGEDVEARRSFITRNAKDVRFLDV

[3] = target: DNA gyrase subunit A/DNA gyrase subunit B (Mycobacterium tuberculosis (strain ATCC 25618 / H37Rv), UniProt P9WG45+P9WG47); experiment: Inhibition of Mycobacterium tuberculosis DNA gyrase using relaxed pBR322 as substrate after 30 mins by supercoiling assay
Sequence of DNA gyrase subunit A/DNA gyrase subunit B (P9WG45 whole entry): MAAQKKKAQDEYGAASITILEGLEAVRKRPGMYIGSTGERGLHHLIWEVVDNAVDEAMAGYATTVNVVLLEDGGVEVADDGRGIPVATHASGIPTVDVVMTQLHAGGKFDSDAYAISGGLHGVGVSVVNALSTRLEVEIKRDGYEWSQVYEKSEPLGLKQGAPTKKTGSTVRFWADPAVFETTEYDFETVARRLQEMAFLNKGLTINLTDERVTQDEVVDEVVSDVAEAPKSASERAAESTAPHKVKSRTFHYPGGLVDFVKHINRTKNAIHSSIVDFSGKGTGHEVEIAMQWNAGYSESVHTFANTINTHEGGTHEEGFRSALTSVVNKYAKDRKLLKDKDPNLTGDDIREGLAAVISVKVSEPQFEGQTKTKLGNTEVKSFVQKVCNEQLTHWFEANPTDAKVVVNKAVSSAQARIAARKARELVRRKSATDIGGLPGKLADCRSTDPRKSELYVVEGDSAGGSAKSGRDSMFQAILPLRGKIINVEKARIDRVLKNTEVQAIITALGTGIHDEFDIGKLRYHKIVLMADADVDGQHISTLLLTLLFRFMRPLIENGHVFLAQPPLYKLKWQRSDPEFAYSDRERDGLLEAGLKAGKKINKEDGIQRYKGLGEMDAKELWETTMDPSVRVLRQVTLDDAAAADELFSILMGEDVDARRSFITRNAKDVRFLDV
Sequence of DNA gyrase subunit A/DNA gyrase subunit B (P9WG47 whole entry): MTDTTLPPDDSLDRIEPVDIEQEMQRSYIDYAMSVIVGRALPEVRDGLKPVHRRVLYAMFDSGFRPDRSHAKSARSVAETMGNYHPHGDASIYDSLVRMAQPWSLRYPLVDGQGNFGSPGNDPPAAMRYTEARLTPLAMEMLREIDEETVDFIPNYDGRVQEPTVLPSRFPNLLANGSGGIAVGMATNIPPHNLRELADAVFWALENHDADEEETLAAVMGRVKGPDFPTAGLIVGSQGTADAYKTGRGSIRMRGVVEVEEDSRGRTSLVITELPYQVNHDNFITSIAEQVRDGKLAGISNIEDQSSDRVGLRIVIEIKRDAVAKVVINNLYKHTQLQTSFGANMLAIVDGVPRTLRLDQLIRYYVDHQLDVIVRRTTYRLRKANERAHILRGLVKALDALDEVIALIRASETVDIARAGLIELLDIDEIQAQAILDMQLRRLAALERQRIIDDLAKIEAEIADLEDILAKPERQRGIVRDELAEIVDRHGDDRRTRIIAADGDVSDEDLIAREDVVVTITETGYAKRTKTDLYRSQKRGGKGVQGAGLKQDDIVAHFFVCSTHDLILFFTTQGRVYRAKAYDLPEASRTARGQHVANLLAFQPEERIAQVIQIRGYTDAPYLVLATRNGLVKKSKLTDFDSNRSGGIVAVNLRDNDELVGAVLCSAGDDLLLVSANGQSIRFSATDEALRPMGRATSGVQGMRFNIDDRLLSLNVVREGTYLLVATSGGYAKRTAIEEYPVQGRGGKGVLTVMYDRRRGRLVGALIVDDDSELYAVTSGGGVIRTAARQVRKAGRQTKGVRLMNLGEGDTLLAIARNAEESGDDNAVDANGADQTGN

[4] = test system: Mycobacterium tuberculosis; experiment: Antimicrobial activity against Mycobacterium tuberculosis H37Rv after 7 days by MABA assay; type: functional; details: 168 h
How it was run: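 M. tuberculosis H37Rv inoculum from fresh LJ medium, resuspended in 7H9 broth (0.1% casitone, 0.5% glycerol, OADC), adjusted to McFarland No. 1 and diluted 1:20. Serial two-fold drug dilutions in 7H9-S. Drug-free and sterile controls. Incubated 7 days at 37 °C, then Alamar blue added and plates re-incubated overnight. MIC = lowest concentration preventing the blue-to-pink change.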

[5] = Cytotoxicity against mouse RAW264.7 cells assessed as reduction in cell viability at 100 uM after 72 hrs by MTT assay; type: cell-based; details: read-out: INH
How it was run: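 RAW 264.7 mouse macrophages exposed to compound at 100 µM for 72 h. Viability measured by MTT conversion to formazan, with absorbance at 560 nm after 10 min incubation. Reported as percent inhibition.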

[6] = target: DNA gyrase subunit A/DNA gyrase subunit B (Mycobacterium tuberculosis (strain ATCC 25618 / H37Rv)) (UniProt P9WG45+P9WG47); experiment: Binding affinity to Mycobacterium tuberculosis DNA gyrase by differential scanning fluorimetry
How it was run: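 Thermal shift assay with native GyrB protein. Reaction of 15 µL: assay buffer (50 mM Tris pH 7.4, 1 mM EDTA, 5 mM DTT), GyrB protein (1.5 mg/mL) and Sypro orange dye (1:100). Heated stepwise from 25 °C to 100 °C at 0.6 °C/min. Tm read from dye fluorescence. Shift in Tm of the ligand complex compared with the native protein Tm.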

SMILES | inhibition [1] [%] | IC50 [2] [µM] | IC50 [3] [µM] | MIC [4] [µM] | cytotoxicity at 72 h, 100 µM [5] [%] | Tm [6] [°C]
O=C(Nc1ccc(Cl)cc1)N1CCN(c2nsc3ccccc23)CC1 | > 60 | 1.77 | 0.42 | 3.44 (≈ 1.28 µg/mL) | 20.3 | 46.1
CCOC(=O)c1cc2cc(N3CCN(C(=S)Nc4ccc(OC)cc4)CC3)ccc2o1 |  | 24.4 | 19.8 | 16.2 (≈ 7.14 µg/mL) | 20.6 | 
CCOC(=O)c1cc2cc(N3CCN(C(=O)NCc4ccccc4)CC3)ccc2o1 | > 60 | 4.32 | 3.12 | 35.5 (≈ 14.4 µg/mL) | 40.9 | 
CCOC(=O)c1cc2cc(N3CCN(C(=S)NCc4ccc(Cl)cc4)CC3)ccc2o1 |  | 29.9 | 11.3 | 62 (≈ 28.4 µg/mL) | 41.5 | 
O=C(Nc1ccc([N+](=O)[O-])cc1)N1CCN(c2nsc3ccccc23)CC1 |  | 27.1 | 12.2 | 28.5 (≈ 10.9 µg/mL) | 20.9 | 
CCOC(=O)c1cc2cc(N3CCN(C(=S)NCc4ccccc4)CC3)ccc2o1 |  | 20.4 | 9.1 | 33.9 (≈ 14.4 µg/mL) | 45.8 | 
CCOC(=O)c1cc2cc(N3CCN(C(=S)Nc4ccccc4)CC3)ccc2o1 |  | 15.6 | 7.2 | 35.3 (≈ 14.4 µg/mL) | 22.9 | 
CCOC(=O)c1cc2cc(N3CCN(C(=S)Nc4ccc([N+](=O)[O-])cc4)CC3)ccc2o1 | > 60 | 12.9 | 10.6 | 62.6 (≈ 28.4 µg/mL) | 25.8 | 
O=C(Nc1ccccc1)N1CCN(c2nsc3ccccc23)CC1 |  | 19.9 | 4.59 | 68.9 (≈ 23.3 µg/mL) | 27 | 
S=C(NCc1ccccc1)N1CCN(c2nsc3ccccc23)CC1 |  | 46 | > 25 | 14.7 (≈ 5.42 µg/mL) | 19.1 | 
CCOC(=O)c1cc2cc(N3CCN(C(=O)NCc4ccc(Cl)cc4)CC3)ccc2o1 | > 60 | 2.97 | 1.61 | 64.6 (≈ 28.6 µg/mL) | 21.6 | 
S=C(Nc1ccccc1)N1CCN(c2nsc3ccccc23)CC1 | > 60 | 9.14 | 3.9 | 15.2 (≈ 5.4 µg/mL) | 39.3 | 
CC(=O)c1ccc(NC(=O)N2CCN(c3nsc4ccccc34)CC2)cc1 |  | 29.3 | 9.51 | 28.7 (≈ 10.9 µg/mL) | 20.2 | 
CCOC(=O)c1cc2cc(N3CCN(C(=O)Nc4ccc([N+](=O)[O-])cc4)CC3)ccc2o1 | > 60 | 5.07 | 2.93 | 16.3 (≈ 7.15 µg/mL) | 19.6 | 
CC1COc2c(N3CCN(C)CC3)c(F)cc3c(=O)c(C(=O)O)cn1c23 (stereo not given) [OFLOXACIN] |  |  |  | 2.16 (≈ 0.781 µg/mL) |  | 
CCOC(=O)c1cc2cc(N3CCN(C(=O)Nc4ccc(C(C)=O)cc4)CC3)ccc2o1 | > 60 | 7.86 | 3.55 | 83.5 (≈ 36.4 µg/mL) | 21.6 | 

SMILES | inhibition [1] [%] | IC50 [2] [µM] | IC50 [3] [µM] | MIC [4] [µM] | cytotoxicity at 72 h, 100 µM [5] [%] | Tm [6] [°C]
O=C(NCc1ccc(Cl)cc1)N1CCN(c2nsc3ccccc23)CC1 | > 60 | 6.88 | 3.55 | 14.1 (≈ 5.46 µg/mL) | 29.1 | 
CCOC(=O)c1cc2cc(N3CCN(C(=S)Nc4ccc(C(C)=O)cc4)CC3)ccc2o1 |  | 27.3 | 16.9 | 31.5 (≈ 14.2 µg/mL) | 21.2 | 
S=C(Nc1ccc(Cl)cc1)N1CCN(c2nsc3ccccc23)CC1 | > 60 | 9.32 | 4.21 | 3.51 (≈ 1.37 µg/mL) | 44.2 | 
CC(=O)c1ccc(NC(=S)N2CCN(c3nsc4ccccc34)CC2)cc1 |  | 11.1 | 8.4 | 13.8 (≈ 5.48 µg/mL) | 40.7 | 
CC[C@@H](CO)NCCN[C@@H](CC)CO [ETHAMBUTOL] |  |  |  | 0.66 (≈ 0.135 µg/mL) |  | 
CO[C@H]1/C=C/O[C@@]2(C)Oc3c(C)c(O)c4c(O)c(c(/C=N/N5CCN(C)CC5)c(O)c4c3C2=O)NC(=O)/C(C)=C\C=C\[C@H](C)[C@H](O)[C@@H](C)[C@@H](O)[C@@H](C)[C@H](OC(C)=O)[C@@H]1C [RIFAMPIN] |  |  |  | 0.23 (≈ 0.189 µg/mL) |  | 
CCOC(=O)c1cc2cc(N3CCN(C(=O)Nc4ccc(OC)cc4)CC3)ccc2o1 | > 60 | 8.19 | 7.33 | 4.24 (≈ 1.8 µg/mL) | 19.9 | 
NNC(=O)c1ccncc1 [ISONIAZID] |  |  |  | 0.66 (≈ 0.0905 µg/mL) |  | 
CCOC(=O)c1cc2cc(N3CCN(C(=O)Nc4ccc(Cl)cc4)CC3)ccc2o1 |  | 20.7 | 18.2 | 16.8 (≈ 7.17 µg/mL) | 19.2 | 
COc1ccc(NC(=O)N2CCN(c3nsc4ccccc34)CC2)cc1 |  | 26.2 | 12.2 | 14.7 (≈ 5.42 µg/mL) | 37.6 | 
O=[N+]([O-])c1ccc(NC(=S)N2CCN(c3nsc4ccccc34)CC2)cc1 | > 60 | 1.81 | 0.83 | 13.7 (≈ 5.48 µg/mL) | 27.6 | 
CCOC(=O)c1cc2cc(N3CCN(C(=O)Nc4ccccc4)CC3)ccc2o1 |  | 16.9 | 7.14 | 92.6 (≈ 36.4 µg/mL) | 21.3 | 
CCOC(=O)c1cc2cc(N3CCN(C(=S)Nc4ccc(Cl)cc4)CC3)ccc2o1 |  | 35.2 | 13.2 | 16.1 (≈ 7.13 µg/mL) | 30 | 
S=C(NCc1ccc(Cl)cc1)N1CCN(c2nsc3ccccc23)CC1 |  | 11.3 | 4.4 | 6.82 (≈ 2.75 µg/mL) | 25.9 | 
COc1ccc(NC(=S)N2CCN(c3nsc4ccccc34)CC2)cc1 | > 60 | 2.86 | 1.05 | 3.54 (≈ 1.36 µg/mL) | 19 | 
O=C(NCc1ccccc1)N1CCN(c2nsc3ccccc23)CC1 | > 60 | 2.36 | 1.18 | 1.9 (≈ 0.67 µg/mL) | 30.2 | 
